Compound activity: PubChem, several laboratories
ARNT TACC3 PPI: disrupts binding between human ARNT and TACC3; AlphaScreen His-ARNT PAS-B/GST-TACC3 binding, luminescence; TACC3 fragment carries E629A point mutation; inhibition, % at 9.99 µM; actives 0.66% (n = 390,000); Q9Y6A5;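 active means mean inhibition of replicates at least 50% and at least half of replicates each reaching 50%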
RTF Ca sens act: increases calcium sensitivity of human cardiac regulated thin filaments. P19429+P45379. IANBD-labeled TnC RTF fluorescence at EC20 calcium; 0% EC20 calcium, 100% full calcium. activation, % at 7.2 µM. actives 0.24% (n = 340,000);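 active means activation above the mean over all tested compounds plus 3 SD, cut at about 30% in these data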;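 further: rise in fluorescence read as greater calcium sensitivity of cardiac thin filaments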
Mot1-301 SUMO: SUMOylation pathway inhibition by Mot1-301 growth rescue; S. cerevisiae Mot1-301 growth rescue, ATP luminescence, 38.5C; percent above DMSO median, 100 means doubled; growth rescue, % at 18.8 µM; actives 1% (n = 320,000); AID 2716;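 active means every valid replicate shows activation above 250% relative to neutral control wells; inactive means the rest, any valid replicate at or below 250%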
Cardiac RTF inh: cardiac RTF calcium desensitization; inhibition, % at 7.15 µM; IANBD-labeled cardiac RTF, Ca2+ fluorescence; P19429+P45379; actives 0.12% (n = 340,000);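 active means inhibition above the mean inhibition of all tested compounds plus 3 SD, cut at about 17% in these data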;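 further: assay run at fixed EC70 calcium of 1.6 mM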
Efflux pump mplx: antifungal efflux pump inhibition, Nile Red retention. S. cerevisiae Candida pump triplex. inhibition, % at 10 µM. actives 0.44% (n = 330,000). AID 485275;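 active means plate passing quality check with inhibition over a set limit, or well fluorescence over plate mean plus 4 SD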;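 further: Nile Red retained in pooled yeast measured as flow cytometry median fluorescence; higher means more Nile Red kept so more efflux inhibition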
UCH37 DUB inh: blocks the human deubiquitinase UCH37 | purified proteasome/UCH37, Ub-AMC cleavage fluorescence | actives 0.33% (n = 330,000) | inhibition, % (test concentration not listed);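 active means mean inhibition over replicate wells above about 20%, limit read from the data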
Target sequence (Q9Y5K5 whole entry, looked up): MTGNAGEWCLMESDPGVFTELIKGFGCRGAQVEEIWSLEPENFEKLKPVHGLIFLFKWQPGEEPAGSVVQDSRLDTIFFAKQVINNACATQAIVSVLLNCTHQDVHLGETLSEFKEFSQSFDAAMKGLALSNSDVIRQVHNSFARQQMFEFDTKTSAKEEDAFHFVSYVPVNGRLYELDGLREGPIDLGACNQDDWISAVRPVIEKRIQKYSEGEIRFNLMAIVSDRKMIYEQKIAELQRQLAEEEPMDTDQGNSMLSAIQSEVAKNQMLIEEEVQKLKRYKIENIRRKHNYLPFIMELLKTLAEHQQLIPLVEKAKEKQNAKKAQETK
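Signal – fluorescence, ex 355 nm, em 460 nm · System – Proteasome-bound UCH37 · Input – 0.15 nM proteasome as dispensed · Timing – 30 min preincubation with enzyme, 25 min cleavage at room temperature · Read-out basis – percent inhibition of cleavage signal versus uninhibited and no-proteasome wells · Medium – Tris-HCl pH 7.4 with ATP-MgCl2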
Mot1 SUMO dose: SUMO pathway inhibitors in yeast Mot1-301 growth; shares compounds with Mot1-301 SUMO; S. cerevisiae Mot1-301 galactose growth, ATP luminescence, 24 h; -100 = growth of slx-deleted rescue strain; growth activity, percent, % at 42 µM; 2,300 tested, under 10 active;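 active means Signal drops as the depositor expects, and the fitted half-maximal dose is no more than ten times the top valid tested dose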;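 further: more negative values mean stronger growth rescue toward the control strain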
A number is an active result; 0 = inactive; - = not tested or not shown; + = active, no number. Hits are enriched below; roughly 2.1% of the tested compounds scored in any of these assays.

SMILES	ARNT TACC3 PPI	RTF Ca sens act	Mot1-301 SUMO	Cardiac RTF inh	Efflux pump mplx	UCH37 DUB inh	Mot1 SUMO dose
O=C(COc1ccc(Cl)cc1Cl)OCC(=O)c1ccc[nH]1	-	0	0	0	0	0	-
COCCn1c(-c2ccc(Cl)cc2)cnc1SCC(=O)NCCc1ccc(OC)c(OC)c1	0	0	473	0	0	0	0
CCCOc1ccc([N+](=O)[O-])c(N)c1	0	0	788	0	0	0	0
c1ccc(-c2nc(N3CCOCC3)c3ccccc3n2)nc1	-	0	480.5	0	0	0	0
COc1ccc(-c2csc(NC(=O)CS(=O)(=O)c3ccc(F)cc3)n2)cc1OC	0	0	555	0	0	0	0
CSc1nsc(SCC(=O)Nc2cccc(C(=O)O)c2)n1	0	0	782.0	0	0	0	0
COC(=O)c1ccc(SCC(=O)N2CCC(C)CC2)c([N+](=O)[O-])c1	0	0	836.3	0	0	0	0
COc1ccc(C(C)=NNC(=O)c2ccc3c(c2)OCO3)cc1OC	-	-	-	-	-	0	-
O=C1N=C(N2CCOCC2)SC1=Cc1ccco1	0	0	-	0	-	0	-
Cc1cc(N2CCN(C)CC2)nc2ccc(NC(=S)N3CCC4(CC3)OCCO4)cc12	0	0	+	0	0	0	0
CCN(CC)S(=O)(=O)c1ccc(N2CCCC2)c(C(=O)OCC(=O)Nc2cc(C)on2)c1	0	0	544	0	0	0	0
O=S(=O)(c1ccccc1)N1CCN(c2nc3ccccc3s2)CC1	0	0	453	0	0	0	0
O=C(CCSc1ccccc1)Nc1ncccn1	0	0	730.8	0	0	0	0
CON=Cc1ccc(Sc2ccccc2N)c([N+](=O)[O-])c1	-	-	-	-	-	0	-
COCCN(C(=O)c1csnn1)C(C(=O)NC1CCCCC1)c1ccccc1 (centres undefined)	0	0	441	0	0	0	0
CCCC(O)(c1ccc(Br)cc1)C(CN1CCOCC1)c1ccc(Cl)cc1 (centres undefined)	0	0	554.8	0	0	0	0
CN1C(C(=O)NCc2cccc(Br)c2)CC2Cn3c(nc4cc(Cl)c(Cl)cc43)C21 (centres undefined)	0	0	0	0	0	0	-
CS(=O)(=O)NCc1ccc(C(=O)NC2CCCCC2)cc1	-	0	617	0	0	0	0
O=C(Cc1ccccc1)NC1(O)C(=O)c2ccccc2C1=O	-	-	0	-	0	-	-
O=C1CN(C(=O)c2ccccc2F)C(c2ccccc2)c2cc(Cl)ccc2N1 (centres undefined)	0	0	603	0	0	0	0
Cc1ccc2c(c1)C(=O)N1[C@H]3c4ccccc4OC[C@@H]3[C@H](c3ccccc3)[C@]1(C)C(=O)N2	0	0	+	0	0	-	0
CC(=NNC(=O)c1cc(-c2cccc([N+](=O)[O-])c2)n[nH]1)c1cccc(O)c1	-	-	-	-	-	0	-
O=C(COC(=O)c1cc([N+](=O)[O-])ccc1N1CCOCC1)Nc1cccc(F)c1	-	0	694.1	0	0	0	0
c1ccc(Cn2nnnc2C(c2ccccc2)N2CCN(c3nc4ccccc4s3)CC2)cc1 (centres undefined)	0	0	0	0	0	0	-
C=CCNC(=O)c1onc(CSc2cccc(C)c2)c1C(=O)O	0	0	775	0	0	-	0
SMILES	ARNT TACC3 PPI	RTF Ca sens act	Mot1-301 SUMO	Cardiac RTF inh	Efflux pump mplx	UCH37 DUB inh	Mot1 SUMO dose
Nc1cc(=O)[nH]c(SCC(=O)NNC(=O)c2ccccc2)n1	0	0	0	0	0	0	-
CCCCn1c(N)c(N(CC(C)C)C(=O)c2cc(-c3ccc(F)cc3)nc3ccccc23)c(=O)[nH]c1=O	0	0	490.8	0	0	0	0
NC(=O)c1ccc(Oc2cccc3cccnc23)c([N+](=O)[O-])c1	0	0	0	0	0	0	-
Cc1cc(OCC(=O)N(C)C)c2c(-c3ccccc3)cc(=O)oc2c1	-	0	0	0	0	0	-
CC1CCCCN1C(=O)C(Cc1ccccc1)N1C(=O)C2CCCCC2C1=O (centres undefined)	0	0	862	0	0	0	0
Cc1cc(=O)[nH]c(N2CCCNCC2)n1	0	0	0	0	0	0	-
CCC(=O)Oc1ccc(C(=O)Nc2ccc([N+](=O)[O-])cc2)cc1	0	0	0	0	0	0	-
Cc1ccc(/C=C/C(=O)c2ccc([N+](=O)[O-])o2)cc1	-	-	+	-	0	-	0
CCN1CCN(CC(=O)Nc2cccc(C)c2C)C(=O)C1=O	0	0	518	0	0	-	0
O=C(NCC1CCCO1)C(=O)NN=Cc1ccc2c(c1)OCO2 (centres undefined)	-	-	-	-	-	0	-
Cc1c(C=Nn2cnnc2)c2ccccc2n1CCOc1ccc(Cl)cc1	-	-	-	-	-	0	-
COc1ccc(C=NN2CCN(c3ccccc3OC)CC2)cc1Br	-	-	-	-	-	0	-
O=C(Nc1cccc(N=Cc2cc(Br)cc(Br)c2O)c1)c1ccco1	0	0	765.7	0	0	0	0
Oc1ccc(Br)cc1/C=N/n1c(COc2ccccc2)n[nH]c1=S	0	0	679.4	0	0	-	0
O=[N+]([O-])c1cccc(N=Nc2ccc(O)cc2O)c1	0	0	-	0	-	0	-
Cc1nn(-c2ccccc2)c(N2CCCC2)c1C=NNC(=O)c1cc(-c2ccccn2)nc2ccccc12	-	-	-	-	-	0	-
CC(CC(=O)Nc1ccc2c(c1)OCCO2)=NNC(=O)COc1ccc(C)cc1	-	-	-	-	-	0	-
COc1ccc(NC(=O)CCNS(=O)(=O)c2ccc3c(c2)CCC(=O)N3)cc1	0	0	0	0	0	0	-
O=C(CCN1C(=O)S/C(=C/c2ccccc2)C1=O)Nc1ccc(O)c(C(=O)O)c1	0	0	435	0	0	0	0
Cc1ccc(NC(=O)N[C@H](C(=O)O)C(C)C)c(C)c1	0	0	830	0	0	0	0
CCN(CC)c1ccc(C=NNC(=O)OC)c(O)c1	-	-	-	-	-	0	-
CC(=O)N1CCc2cc(S(=O)(=O)NCCC3=CCCCC3)ccc21	0	0	+	0	0	0	0
COc1ccc(C=NNc2ccccc2[N+](=O)[O-])c(C(=O)O)c1OC	-	-	-	-	-	0	-
COc1ccc(Nc2nc(NCCO)nc(N3CCCC3)n2)cc1	0	0	0	0	0	0	-
COc1ccc(-c2nnc(SCC(C)C)o2)cc1	0	0	584	0	0	0	0
SMILES	ARNT TACC3 PPI	RTF Ca sens act	Mot1-301 SUMO	Cardiac RTF inh	Efflux pump mplx	UCH37 DUB inh	Mot1 SUMO dose
O=C(Cc1ccccc1)Nc1nnc(-c2ccccc2)o1	0	0	0	0	0	0	-
COc1ccc(C(=O)CSc2nnc(-c3ccc(C)cc3)o2)cc1	0	0	0	0	0	0	-
CC(=O)Nc1ccc(OCC(O)CN2CCN(Cc3ccccc3)CC2)cc1 (centres undefined)	0	0	0	0	0	0	-
COc1ccc(-n2c(C)n[nH]c2=O)cc1	0	0	0	0	0	0	-
O=C(CCCNC(=O)/C(=C/c1ccc(Br)cc1)NC(=O)c1ccccc1)OCc1ccccc1	0	0	0	0	0	0	-
O=C(Cc1ccccc1)NN=Cc1cc(Br)cc(Br)c1O	-	-	-	-	-	0	-
O=c1/c(=C/c2ccc(O)c([N+](=O)[O-])c2)sc2nc3ccccc3n12	0	-	-	-	-	-	-
